# Assay results: ChEMBL document CHEMBL1138602, “Discovery of sodium 6-[(5-chloro-2-{[(4-chloro-2-fluorophenyl)methyl]oxy}phenyl)methyl]-2-pyridinecarboxylate (GSK269984A) an EP(1) receptor antagonist for the treatment of inflammatory pain” (Bioorg Med Chem Lett, 2009)
# Legend:
# [1] = Intrinsic clearance in cynomolgus monkey hepatocytes measured per gram of liver at 0.15 to 0.2 X 10^6 cells/ml cell density; type: ADME, cell-based, Macaca fascicularis, Hepatocyte
# In short: (§1)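 Intrinsic clearance in hepatocytes expressed as mL/min/g liver. Cell densities were 0.15–0.2 × 10^6 cells/mL or 0.54–0.7 × 10^6 cells/mL.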
# [2] = Oral bioavailability in Sprague-Dawley rat at 3 mg/kg; type: ADME, organism-based; details: in vivo
# In short: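 Single oral dose of 3 mg/kg in 1% (w/v) methylcellulose vehicle. Rats were male Sprague-Dawley; dogs were beagle. Bioavailability (Fpo) determined.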
# [3] = biological target: T1, Thromboxane A2 receptor (Homo sapiens, UniProt P21731); assay: Inhibition of TP receptor
# T1 sequence (P21731 whole entry): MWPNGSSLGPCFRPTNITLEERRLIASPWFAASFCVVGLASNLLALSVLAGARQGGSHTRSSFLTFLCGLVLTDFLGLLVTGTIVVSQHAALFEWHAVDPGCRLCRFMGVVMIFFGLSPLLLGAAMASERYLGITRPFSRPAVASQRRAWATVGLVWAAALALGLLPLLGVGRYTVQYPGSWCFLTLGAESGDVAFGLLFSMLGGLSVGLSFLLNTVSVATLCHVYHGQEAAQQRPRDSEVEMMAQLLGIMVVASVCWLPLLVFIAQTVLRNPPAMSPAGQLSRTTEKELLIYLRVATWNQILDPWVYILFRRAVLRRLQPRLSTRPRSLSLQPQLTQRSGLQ
# [4] = Clearance in Sprague-Dawley rat blood at 1 mg/kg administered by intravenous infusion for 1 hr; type: ADME, organism-based; design: dose 1 mg/kg, route intravenous
# In short: (§2)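 Intravenous administration as a 1 h infusion of a 1 mg/kg dose. Rats were male Sprague-Dawley; dogs were beagle; monkeys were cynomolgus. Blood clearance, Vss and half-life determined.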
# [5] = biological target: Cytochrome P450 2C19 (Homo sapiens, UniProt P33261); assay: Inhibition of human CYP2C19; type: ADME
# Chain of Cytochrome P450 2C19 (P33261 whole entry): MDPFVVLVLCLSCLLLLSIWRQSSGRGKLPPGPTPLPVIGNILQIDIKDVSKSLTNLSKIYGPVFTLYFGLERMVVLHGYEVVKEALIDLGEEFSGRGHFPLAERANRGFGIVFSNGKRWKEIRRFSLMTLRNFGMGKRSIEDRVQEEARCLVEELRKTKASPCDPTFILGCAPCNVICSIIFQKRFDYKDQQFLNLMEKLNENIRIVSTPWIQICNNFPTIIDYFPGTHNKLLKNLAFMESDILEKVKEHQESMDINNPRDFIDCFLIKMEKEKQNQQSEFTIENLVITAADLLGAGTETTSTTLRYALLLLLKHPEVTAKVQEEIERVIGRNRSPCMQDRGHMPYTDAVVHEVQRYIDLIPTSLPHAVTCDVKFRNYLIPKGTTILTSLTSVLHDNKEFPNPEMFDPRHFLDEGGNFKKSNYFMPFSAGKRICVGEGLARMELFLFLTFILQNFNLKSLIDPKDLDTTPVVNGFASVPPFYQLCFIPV
# In short: (§3)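 Inhibition of metabolism of fluorometric substrates (Cypex protocol); IC50 values are the mean of three experiments ± standard deviation.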
# [6] = Lipophilicity, log D at pH 7.4; type: physicochemical; details: buffer
# [7] = Half life in Sprague-Dawley rat at 1 mg/kg administered by intravenous infusion for 1 hr; type: ADME, organism-based; design: dose 1 mg/kg, route intravenous; details: in vivo; in short: as §2
# [8] = Ratio of drug level in brain to blood of rat at 0.5 mg/kg/hr administered by infusion for 12 hrs; details: brain and blood, intravenous
# [9] = test system: MDR1; assay: Permeability in dog MDCK2 cells over expressing MDR1 assessed as efflux ratio after 1 hr; details: MDCK-MDR1
# [10] = biological target: Prostacyclin receptor (Homo sapiens, UniProt P43119); assay: Inhibition of IP receptor
# Chain of Prostacyclin receptor (P43119 whole entry): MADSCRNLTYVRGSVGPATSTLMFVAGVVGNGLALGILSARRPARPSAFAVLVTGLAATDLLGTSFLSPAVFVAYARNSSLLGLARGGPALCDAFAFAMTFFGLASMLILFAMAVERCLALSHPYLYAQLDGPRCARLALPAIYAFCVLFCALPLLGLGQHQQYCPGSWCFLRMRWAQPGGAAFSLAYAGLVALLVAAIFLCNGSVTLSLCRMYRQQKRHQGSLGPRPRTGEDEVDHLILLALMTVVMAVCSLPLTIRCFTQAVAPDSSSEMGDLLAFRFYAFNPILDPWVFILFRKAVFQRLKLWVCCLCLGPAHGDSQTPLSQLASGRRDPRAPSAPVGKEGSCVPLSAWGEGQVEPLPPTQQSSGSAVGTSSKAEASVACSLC
# [11] = Ratio of drug level in brain to blood in complete Freund's adjuvant induced rat inflammatory pain model at 10 mg/kg, po bid for 5 days measured after 1 hr on day 5
# [12] = biological target: T2, Prostaglandin E2 receptor EP1 subtype (Homo sapiens, UniProt P34995); assay: Antagonist activity at human recombinant EP1 receptor expressed in CHO cells assessed as inhibition of PGE2-mediated intracellular calcium mobilization by FLIPR method; type: functional, cell-based
# T2 sequence (P34995 whole entry): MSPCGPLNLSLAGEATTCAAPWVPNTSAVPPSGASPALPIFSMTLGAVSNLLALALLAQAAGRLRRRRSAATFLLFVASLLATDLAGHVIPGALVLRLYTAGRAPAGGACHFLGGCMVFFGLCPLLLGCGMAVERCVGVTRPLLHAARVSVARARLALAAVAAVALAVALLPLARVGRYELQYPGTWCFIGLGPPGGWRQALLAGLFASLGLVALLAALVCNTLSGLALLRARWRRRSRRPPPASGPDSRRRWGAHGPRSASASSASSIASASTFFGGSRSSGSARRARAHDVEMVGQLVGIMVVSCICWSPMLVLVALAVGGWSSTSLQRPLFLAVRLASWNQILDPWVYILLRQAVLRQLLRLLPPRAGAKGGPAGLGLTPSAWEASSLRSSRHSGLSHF
# In short: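 CHO cells recombinantly overexpressing human EP1 receptor; antagonism measured as block of PGE2-mediated intracellular Ca2+ mobilization. Values are the mean of at least three experiments with standard deviations.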
# [13] = Ratio of drug level in brain to blood in complete Freund's adjuvant induced rat inflammatory pain model at 3 mg/kg, po bid for 5 days measured after 1 hr on day 5
# [14] = biological target: Cytochrome P450 2C9 (Homo sapiens, UniProt P11712); assay: Inhibition of human CYP2C9; type: ADME; in short: as §3
# Chain of Cytochrome P450 2C9 (P11712 whole entry): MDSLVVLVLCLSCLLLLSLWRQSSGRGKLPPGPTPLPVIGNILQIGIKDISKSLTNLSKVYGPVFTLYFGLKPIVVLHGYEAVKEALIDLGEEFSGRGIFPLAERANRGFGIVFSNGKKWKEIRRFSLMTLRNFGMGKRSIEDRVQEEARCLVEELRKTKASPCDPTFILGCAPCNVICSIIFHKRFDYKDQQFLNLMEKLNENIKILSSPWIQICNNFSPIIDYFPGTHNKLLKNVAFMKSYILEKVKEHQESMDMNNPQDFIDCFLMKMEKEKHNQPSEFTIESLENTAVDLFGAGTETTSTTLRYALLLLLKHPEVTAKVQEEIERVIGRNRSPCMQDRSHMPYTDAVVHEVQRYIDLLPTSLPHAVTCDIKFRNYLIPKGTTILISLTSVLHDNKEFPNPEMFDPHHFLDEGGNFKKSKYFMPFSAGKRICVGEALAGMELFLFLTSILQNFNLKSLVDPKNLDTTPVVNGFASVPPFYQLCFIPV
# [15] = Drug level in brain of complete Freund's adjuvant-induced rat inflammatory pain model at 3 mg/kg, po administered after 23 hrs of adjuvant challenge measured after 1 hr; type: ADME, organism-based; design: dose 3 mg/kg, route oral; details: read-out: Drug uptake
# In short: (§4)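 CFA rat study: oral doses of 1, 3 or 10 mg/kg given 23 h after intraplantar adjuvant, samples 1 h post-dose. Blood values are the mean from seven animals. Brain values are the mean from three animals.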
# [16] = test system: Rattus norvegicus; assay: […] activity against complete Freund's adjuvant induced inflammatory pain in po dosed rat assessed as reversal of hypersensitivity post-adjuvant challenge after 1 hr; type: functional
# In short: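 Rats given adjuvant by intraplantar injection; oral dosing at 1, 3 and 10 mg/kg 23 h later. Hypersensitivity assessed by weight-bearing 1 h post-dose. ED50 derived across doses.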
# [17] = Half life in cynomolgus monkey at 1 mg/kg administered by intravenous infusion for 1 hr; type: ADME, organism-based, Macaca fascicularis; design: dose 1 mg/kg, route intravenous; details: in vivo; in short: as §2
# [18] = biological target: Prostaglandin F2-alpha receptor (Homo sapiens, UniProt P43088); assay: Inhibition of FP receptor
# Chain of Prostaglandin F2-alpha receptor (P43088 whole entry): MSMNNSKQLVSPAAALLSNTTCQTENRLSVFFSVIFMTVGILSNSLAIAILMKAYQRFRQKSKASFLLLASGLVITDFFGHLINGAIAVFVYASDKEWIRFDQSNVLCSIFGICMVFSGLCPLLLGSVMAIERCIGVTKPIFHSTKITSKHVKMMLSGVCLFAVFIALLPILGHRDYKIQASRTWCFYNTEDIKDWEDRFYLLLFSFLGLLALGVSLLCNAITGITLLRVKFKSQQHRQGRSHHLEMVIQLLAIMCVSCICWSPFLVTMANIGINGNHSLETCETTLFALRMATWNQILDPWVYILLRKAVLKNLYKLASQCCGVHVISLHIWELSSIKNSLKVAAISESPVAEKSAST
# [19] = Solubility in FeSSIF after 0.5 hrs; type: physicochemical
# In short: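 Solubility determined in water, FaSSIF and FeSSIF, all read at the 0.5 h time point.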
# [20] = biological target: Prostaglandin E2 receptor EP4 subtype (Homo sapiens, UniProt P35408); assay: Inhibition of EP4 receptor
# Chain of Prostaglandin E2 receptor EP4 subtype (P35408 whole entry): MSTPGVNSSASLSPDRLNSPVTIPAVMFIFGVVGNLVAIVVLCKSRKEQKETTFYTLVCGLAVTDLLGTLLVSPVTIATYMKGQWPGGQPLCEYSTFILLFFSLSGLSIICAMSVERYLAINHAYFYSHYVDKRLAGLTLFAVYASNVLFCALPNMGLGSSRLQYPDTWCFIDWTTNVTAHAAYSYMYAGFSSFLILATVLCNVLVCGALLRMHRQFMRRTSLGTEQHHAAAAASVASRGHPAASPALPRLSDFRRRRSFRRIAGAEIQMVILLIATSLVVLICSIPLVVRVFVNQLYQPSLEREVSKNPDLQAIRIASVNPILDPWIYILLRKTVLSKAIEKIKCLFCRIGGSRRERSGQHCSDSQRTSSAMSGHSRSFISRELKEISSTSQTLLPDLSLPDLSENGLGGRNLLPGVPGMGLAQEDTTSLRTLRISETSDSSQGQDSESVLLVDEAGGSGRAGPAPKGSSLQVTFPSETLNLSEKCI
# [21] = Drug level in blood of complete Freund's adjuvant-induced rat inflammatory pain model at 3 mg/kg, po administered after 23 hrs of adjuvant challenge measured after 1 hr; type: ADME, organism-based; design: dose 3 mg/kg, route oral; details: read-out: Drug uptake; in short: as §4
# [22] = Drug level in rat brain at 0.5 mg/kg/hr administered by infusion for 12 hrs; type: ADME, organism-based; details: intravenous, read-out: Drug uptake
# In short: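 Steady-state 12 h infusion at 5 mL/kg/h to reach a target dose of 0.5 mg/kg/h; blood and brain concentrations measured. Data are the mean from three animals.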
# [23] = Volume of distribution at steady state in Sprague-Dawley rat at 1 mg/kg administered by intravenous infusion for 1 hr; type: ADME, organism-based; design: dose 1 mg/kg, route intravenous; details: in vivo, read-out: Vdss
# [24] = Volume of distribution at steady state in cynomolgus monkey at 1 mg/kg administered by intravenous infusion for 1 hr; type: ADME, organism-based, Macaca fascicularis; design: dose 1 mg/kg, route intravenous; details: in vivo, read-out: Vdss
# [25] = test system: Hepatocyte; assay: Intrinsic clearance in human hepatocytes measured per gram of liver at 0.54 to 0.7 X 10^6 cells/ml cell density; type: ADME, cell-based; in short: as §1
# [26] = Drug level in brain of complete Freund's adjuvant-induced rat inflammatory pain model at 10 mg/kg, po administered after 23 hrs of adjuvant challenge measured after 1 hr; type: ADME, organism-based; design: dose 10 mg/kg, route oral; details: brain, read-out: Drug uptake; in short: as §4
# [27] = Ratio of drug level in brain to blood in complete Freund's adjuvant-induced rat inflammatory pain model at 3 mg/kg, po administered after 23 hrs of adjuvant challenge measured after 1 hr; type: ADME, organism-based; design: dose 3 mg/kg, route oral; details: brain and blood
# In short: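 Rat CFA inflammatory pain model: oral dosing at 1, 3 or 10 mg/kg 23 h after intraplantar adjuvant; blood and brain sampled 1 h post-dose from the same animal; Br:Bl ratio is the mean from three animals.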
structure (smiles),measurement,setting,value
O=C([O-])c1cccc(Cc2cc(Cl)ccc2OCc2ccc(Cl)cc2F)n1.[Na+],CL,[1],4.8 mL/min/g
same,bioavailability,[2],94%
same,Ki,[3],0.01 µM
same,clearance,[4],19 mL/min/kg
same,IC50,[5],85 µM
same,logD,[6],2.1
same,half-life,[7],2.3 h
same,Kp at 12 h,[8],0.24
same,efflux ratio at 1 h,[9],0.9
same,IC50,[10],> 1 µM
same,Kp at 1 h,[11],0.41
same,Ki,[12],0.00794 µM
same,Kp at 1 hr,[13],0.34
same,IC50,[14],8 µM
same,concentration at 1 h,[15],175 nM
same,ED50,[16],2.6 mg/kg
same,half-life,[17],0.6 h
same,IC50,[18],> 10 µM
same,solubility at 0.5 h,[19],358 µg/mL
same,IC50,[20],> 10 µM
same,concentration at 1 h,[21],415 nM
same,concentration at 12 h,[22],225 nM
same,Vd,[23],2.1 L/kg
same,Vd,[24],0.6 L/kg
same,CL,[25],0.7 mL/min/g
same,concentration at 1 h,[26],501 nM
same,Kp at 1 h,[27],0.37
